Bioassay records deposited in PubChem by Johns Hopkins Ion Channel Center.
Shown are actives, neighbours in structure and some others; about 3.5% of the full set was active somewhere.
MrgX1 PAM – human MrgX1 positive allosteric modulation, primary screen; AID 588675; Q96LB2; B-score at 10 µM; MrgX1-HEK293, Fluo-4 calcium flux, FDSS; active compounds read high; 310,000 compounds, 0.63% hits;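 active = plate-corrected calcium response at least 3 library SD above typical, normal starting fluorescence, not activating the receptor alone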;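 note: compound read alongside a low EC10 to EC30 dose of BAM8-22 agonist; peak minus trough fluorescence over baseline measured at the second addition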
Target sequence (Q96LB2 whole entry, looked up): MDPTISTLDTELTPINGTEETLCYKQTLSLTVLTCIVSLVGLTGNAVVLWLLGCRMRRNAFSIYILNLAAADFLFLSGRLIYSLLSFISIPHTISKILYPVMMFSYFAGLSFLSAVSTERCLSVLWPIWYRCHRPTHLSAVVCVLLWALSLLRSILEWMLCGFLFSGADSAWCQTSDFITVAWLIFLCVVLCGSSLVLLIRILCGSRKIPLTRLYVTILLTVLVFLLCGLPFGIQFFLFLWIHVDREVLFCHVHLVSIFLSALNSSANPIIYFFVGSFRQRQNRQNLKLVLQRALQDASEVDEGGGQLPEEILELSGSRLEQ
RGS4 pot – RGS4 potentiation or activation | HEK293 M3R/inducible RGS4, carbachol calcium flux Fluo4; active compounds read low | B-score at 10 µM | 310,000 compounds, 0.92% hits;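 active = B-score of the integrated calcium signal more than 4 SD below the library mean, with starting fluorescence not abnormally high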;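 note: negative B-score means reduced calcium response which marks RGS4 activation or potentiation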
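System: HEK293 FlpIn-TREx cells, stable M3R, doxycycline-inducible RGS4. Timing: overnight RGS4 induction, 30 min dye load 37 °C, 20 min compound RT. Also added: carbachol, ECmax concentration. Measured by: Fluo4 fluorescence kinetic imaging of calcium. Evaluation: integrated calcium ratio converted to B score.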
MrgX1 agonist – agonists of human MrgX1 receptor; Q96LB2; MrgX1-HEK293 cells, Fluo-4 calcium fluorescence, agonist mode; active compounds read high; B-score at 10 µM; 310,000 compounds, 0.44% hits; AID 588627;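 active = calcium response B-score plate-corrected fluorescence ratio at least 3 library SD, with starting fluorescence B-score inside 5 SD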
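Material: MrgX1-expressing HEK293 cells; input: 15,000 cells per well; doses: test compound given as first of three sequential additions; schedule: overnight plating before 1 h dye loading; technique: Fluo-4 NW calcium-flux fluorescence, kinetic read; evaluation: baseline-normalised fluorescence change ratio, B-scored; control set: plate-wise positive and negative controls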
RGS4 block – inhibitors of human RGS4; P49798; B-score at 10 µM; AID 463165; HEK293 M3R/RGS4 inducible, Fluo-4 calcium flux; active compounds read high; triggered by carbachol at its EC20; 310,000 compounds, 0.45% hits;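 active = B-score, a plate-corrected calcium signal, over three deviations above library mean, with baseline fluorescence within five deviations of library mean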;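 note: RGS4 expression induced by doxycycline in cells with stable M3 receptor; B-score is computed from the integrated fluorescence ratio over baseline after carbachol; higher B-score means a larger calcium signal and so more RGS4 inhibition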
Target sequence (P49798 whole entry, looked up): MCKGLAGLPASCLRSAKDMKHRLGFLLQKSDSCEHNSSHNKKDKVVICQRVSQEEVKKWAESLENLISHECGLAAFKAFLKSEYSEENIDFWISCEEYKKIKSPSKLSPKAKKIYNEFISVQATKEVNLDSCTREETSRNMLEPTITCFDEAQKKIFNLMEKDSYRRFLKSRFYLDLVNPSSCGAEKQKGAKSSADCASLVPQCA
MrgX1 antagonist – blocks BAM8-22 activation of human MrgX1 receptor. Q96LB2. MRGX1-HEK293 calcium flux, Fluo-4, BAM8-22 antagonism; active compounds read low. B-score at 10 µM. 310,000 compounds, 1.3% hits;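 active = calcium-response B-score plate-corrected more than 3 library SD below zero, starting fluorescence within 5 deviations, no agonist response on first addition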;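 note: peak minus trough fluorescence over baseline after final BAM8-22 challenge near maximal dose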
The depositor's hits bear a star.

Screening COc1ccc2c(C(=O)c3ccc(Cl)cc3)n(CCCC(N)=O)[n+]([O-])c2c1 returned MrgX1 PAM inactive, RGS4 pot inactive, MrgX1 agonist inactive, RGS4 block inactive and MrgX1 antagonist inactive.
Cc1ccc2nc(C)/c(=N\O)c(C)nc2c1 was read as MrgX1 PAM 10*, RGS4 pot inactive, MrgX1 agonist inactive, RGS4 block inactive and MrgX1 antagonist inactive.
`N#C/C(=C\c1cccc(O)c1)C(=O)Nc1ccc2c(c1)OCCO2` gave MrgX1 PAM 17*, RGS4 pot inactive, MrgX1 agonist inactive, RGS4 block inactive and MrgX1 antagonist inactive.
For O=c1[nH]c(C2CC2)nc2sc3c(c12)CCCC3 the results were MrgX1 PAM inactive, RGS4 pot inactive, MrgX1 agonist inactive, RGS4 block inactive and MrgX1 antagonist inactive.
`COc1cccc(CNC(=O)CCC2CCCN(C3CCOCC3)C2)c1` (configuration not stated) gave MrgX1 PAM inactive, RGS4 pot inactive, MrgX1 agonist inactive, RGS4 block inactive and MrgX1 antagonist inactive.
COC(=O)/C(C#N)=C/c1c(N2CCN(c3ccc(OC)cc3)CC2)nc2c(C)cccn2c1=O was read as MrgX1 PAM inactive, RGS4 pot inactive, MrgX1 agonist inactive, RGS4 block inactive and MrgX1 antagonist inactive.
`Cc1cc(C)c(C(N)=O)c(Nc2cccc(Cl)c2C)n1` gave MrgX1 PAM inactive, RGS4 pot inactive, MrgX1 agonist inactive, RGS4 block inactive and MrgX1 antagonist inactive.
Screening O=[N+]([O-])c1ccc2nc(NS(=O)(=O)c3ccccc3[N+](=O)[O-])sc2c1 returned MrgX1 PAM 10*, RGS4 pot inactive, MrgX1 agonist inactive, RGS4 block inactive and MrgX1 antagonist inactive.
`CCN(CC)CCNC(=O)c1ccc(NC(=O)Cc2cccc3ccccc23)cc1` gave MrgX1 PAM inactive, RGS4 pot -7.5*, MrgX1 agonist inactive, RGS4 block inactive and MrgX1 antagonist inactive.
For CC1(C)CC(=O)C(C(C2=C(O)CC(C)(C)CC2=O)c2ccc([N+](=O)[O-])cc2)C(=O)C1 (configuration not stated) the results were MrgX1 PAM inactive, RGS4 pot inactive, MrgX1 agonist inactive, RGS4 block inactive and MrgX1 antagonist inactive.
Cc1cc2nc(-c3ccc(SCc4ccc(C#N)cc4)nc3)[nH]c2cc1C was read as MrgX1 PAM inactive, RGS4 pot inactive, MrgX1 agonist inactive, RGS4 block inactive and MrgX1 antagonist -6.1*.
Screening CCOc1ccc(NC(=O)c2ccc(-c3csc(C)n3)cc2)cc1 returned MrgX1 PAM inactive, RGS4 pot inactive, MrgX1 agonist inactive, RGS4 block inactive and MrgX1 antagonist inactive.
Cc1ccc(C2=Nc3ccccc3N(C(=O)c3ccccc3)C(C)C2)cc1 (configuration not stated) was read as MrgX1 PAM inactive, RGS4 pot inactive, MrgX1 agonist inactive, RGS4 block inactive and MrgX1 antagonist -8.9*.
`CN1CCN(c2ccc(NC(=O)c3ccc(Oc4ccccc4)cc3)cc2)CC1` gave MrgX1 PAM inactive, RGS4 pot -7.7*, MrgX1 agonist inactive, RGS4 block inactive and MrgX1 antagonist inactive.
`O=c1c(-c2ccccc2)c(-c2ccccc2)oc2cc(O)cc(O)c12` gave MrgX1 PAM inactive, RGS4 pot inactive, MrgX1 agonist inactive, RGS4 block inactive and MrgX1 antagonist inactive.
Screening Cc1ccc(/C=N/NC(=O)c2cccc(S(=O)(=O)Nc3ccccc3Cl)c2)s1 returned MrgX1 PAM 11*, RGS4 pot inactive, MrgX1 agonist inactive, RGS4 block inactive and MrgX1 antagonist inactive.
Screening N#Cc1ccsc1NC(=O)CCc1ccccc1 returned MrgX1 PAM inactive, RGS4 pot inactive, MrgX1 agonist inactive, RGS4 block inactive and MrgX1 antagonist inactive.
`CC1(C)C=Cc2cc(-c3coc4cc(O)cc(O)c4c3=O)cc(O)c2O1` gave MrgX1 PAM inactive, RGS4 pot inactive, MrgX1 agonist inactive, RGS4 block inactive and MrgX1 antagonist -5.3*.
For CC(=O)Nc1cccc(OC(=O)COc2ccc(Br)cc2)c1 the results were MrgX1 PAM inactive, RGS4 pot inactive, MrgX1 agonist inactive, RGS4 block inactive and MrgX1 antagonist inactive.
For COc1ccc(C(=O)CSc2nnc(CCc3ccccc3)n2-c2ccccc2)cc1 the results were MrgX1 PAM inactive, RGS4 pot inactive, MrgX1 agonist inactive, RGS4 block inactive and MrgX1 antagonist -6.4*.
Screening Cc1nc2nc(SCC(=O)NCCCN3CCCC(C)C3)nn2c(C)c1Cc1ccccc1Cl (configuration not stated) returned MrgX1 PAM inactive, RGS4 pot inactive, MrgX1 agonist inactive, RGS4 block inactive and MrgX1 antagonist inactive.
For CCCSc1cc(N2CCN(C)CC2)nc(-c2ccc(OC)cc2)n1 the results were MrgX1 PAM inactive, RGS4 pot inactive, MrgX1 agonist inactive, RGS4 block inactive and MrgX1 antagonist inactive.
Cc1ccc(-c2ccc(/C=C(\C#N)C(=O)Nc3cc(C)nn3-c3ccccc3)o2)cc1 was read as MrgX1 PAM inactive, RGS4 pot -8.6*, MrgX1 agonist inactive, RGS4 block inactive and MrgX1 antagonist inactive.
For CC1=NN(c2ccc(C)cc2)C(=O)/C1=C\c1ccc(Br)s1 the results were MrgX1 PAM inactive, RGS4 pot inactive, MrgX1 agonist inactive, RGS4 block inactive and MrgX1 antagonist -6.5*.
For OC(CCN1CCCCC1)(c1ccccc1)C1CCCCC1 (configuration not stated) the results were MrgX1 PAM inactive, RGS4 pot inactive, MrgX1 agonist inactive, RGS4 block inactive and MrgX1 antagonist inactive.
Screening COc1cc(-c2cc(C(=O)O)c3c(OC)c(OC)c(OC)cc3n2)ccc1O returned MrgX1 PAM inactive, RGS4 pot inactive, MrgX1 agonist inactive, RGS4 block inactive and MrgX1 antagonist inactive.
C#CCN(C)CC/C=C1\c2ccccc2CSc2ccccc21 was read as MrgX1 PAM inactive, RGS4 pot -8.7*, MrgX1 agonist inactive, RGS4 block inactive and MrgX1 antagonist inactive.
`Cc1ccc(SCC(=O)NCC(C)C)cc1` gave MrgX1 PAM inactive, RGS4 pot inactive, MrgX1 agonist inactive, RGS4 block inactive and MrgX1 antagonist inactive.
For Nc1nonc1-c1nc2ccccc2n1CC(=O)O the results were MrgX1 PAM inactive, RGS4 pot inactive, MrgX1 agonist inactive, RGS4 block inactive and MrgX1 antagonist inactive.
